Here are results for 23 compounds from ChEMBL document CHEMBL2424574, “Structure-activity relationships and pharmacophore model of a noncompetitive pyrazoline containing class of GluN2C/GluN2D selective antagonists” (J Med Chem, 2013).

Assay [1] concerns the target Glutamate receptor ionotropic, NMDA 2B (Rattus norvegicus) (UniProt Q00960). As to the kind of experiment: Negative allosteric modulation of recombinant rat GluN2B receptor expressed in Xenopus laevis oocytes at 100 uM by two-electrode voltage clamp method. The class given is cell-based. As to conditions: Oocyte. The method in brief: (§1)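 Two-electrode voltage clamp of Xenopus oocytes expressing rat GluN1 with GluN2A, 2B, 2C or 2D. Holding potential −40 mV in recording solution (mM: 90 NaCl, 1 KCl, 0.5 BaCl2, 0.005 EDTA, 10 HEPES, pH 7.4, 23 °C). Compounds diluted from 20 mM DMSO stocks to 0.05–0.1% final DMSO. IC50 from a Hill fit to the averaged composite concentration–response curve, 5–24 oocytes from 2–4 frogs.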

Assay [2] concerns the target Glutamate receptor ionotropic, NMDA 2A (Rattus norvegicus) (UniProt Q00959). As to the kind of experiment: Negative allosteric modulation of recombinant rat GluN2A receptor expressed in Xenopus laevis oocytes at 100 uM by two-electrode voltage clamp method. The class given is cell-based. As to conditions: Oocyte. The method in brief:
as §1

Assay [3] has as its target Glutamate receptor ionotropic, NMDA 2C (Rattus norvegicus, UniProt P35439+Q00961). The assay is described as follows: Negative allosteric modulation of recombinant rat GluN2C receptor expressed in Xenopus laevis oocytes by two-electrode voltage clamp method. The format is cell-based, Oocyte. The method in brief:
as §1

For assay [4], the target named is Glutamate receptor ionotropic, NMDA 2D (Rattus norvegicus, UniProt P35439+Q62645). As to the kind of experiment: Negative allosteric modulation of recombinant rat GluN2D receptor expressed in Xenopus laevis oocytes by two-electrode voltage clamp method. The format is cell-based, Oocyte. The method in brief:
as §1

Assay [5] concerns the target Glutamate receptor ionotropic, NMDA 2C (Rattus norvegicus) (UniProt Q00961). The assay is described as follows: Negative allosteric modulation of recombinant rat GluN2C receptor expressed in Xenopus laevis oocytes at 100 uM by two-electrode voltage clamp method. The format is cell-based. As to conditions: Oocyte. The method in brief: as §1
Assay [6] addresses Glutamate receptor ionotropic, NMDA 2D (Rattus norvegicus) (UniProt Q62645). As to the kind of experiment: Negative allosteric modulation of recombinant rat GluN2D receptor expressed in Xenopus laevis oocytes at 100 uM by two-electrode voltage clamp method. The note with it: Oocyte. The class given is cell-based. The method in brief:
as §1

Assay [7] addresses Glutamate receptor ionotropic, NMDA 2D (Homo sapiens, UniProt O15399+Q05586). As to the kind of experiment: Inhibition of NMDA GluN2D receptor (unknown origin).
The species entered for another assay is Homo sapiens. The assay is described as follows: Selectivity ratio of IC50 for NMDA GluN2B receptor (unknown origin) to IC50 for NMDA GluN2D receptor (unknown origin).
For assay [8], the species on record is Rattus norvegicus. As to the kind of experiment: Selectivity ratio of IC50 for recombinant rat GluN2B receptor to IC50 for recombinant rat GluN2D receptor. The method in brief:
(§2)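 Rat GluN1 co-expressed with GluN2A, GluN2B or GluN2D in Xenopus oocytes. Two-electrode voltage clamp at −40 mV in 90 NaCl, 1 KCl, 0.5 BaCl2, 0.005 EDTA, 10 HEPES (mM), pH 7.4, 23 °C; final DMSO 0.1–0.05%. IC50s came from Hill fits to averaged composite concentration-response curves (5–24 oocytes, 2–4 frogs). Ratio is GluN2A or GluN2B IC50 over GluN2D IC50.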

Assay [9] concerns the target Glutamate receptor ionotropic, NMDA 2B (Rattus norvegicus, UniProt P35439+Q00960). The assay is described as follows: Negative allosteric modulation of recombinant rat GluN2B receptor expressed in Xenopus laevis oocytes by two-electrode voltage clamp method. The format is cell-based, Oocyte. The method in brief: as §1
Assay [10] deals with Glutamate receptor ionotropic, NMDA 2A (Rattus norvegicus, UniProt P35439+Q00959). The assay is described as follows: Negative allosteric modulation of recombinant rat GluN2A receptor expressed in Xenopus laevis oocytes by two-electrode voltage clamp method. The class given is cell-based, Oocyte. The method in brief:
as §1

For assay [11], the species on record is Rattus norvegicus. The assay is described as follows: Selectivity ratio of IC50 for recombinant rat GluN2A receptor to IC50 for recombinant rat GluN2D receptor. The method in brief: as §2

Sequence of Glutamate receptor ionotropic, NMDA 2C (Rattus norvegicus) (Q00961 20-1237 limits assumed): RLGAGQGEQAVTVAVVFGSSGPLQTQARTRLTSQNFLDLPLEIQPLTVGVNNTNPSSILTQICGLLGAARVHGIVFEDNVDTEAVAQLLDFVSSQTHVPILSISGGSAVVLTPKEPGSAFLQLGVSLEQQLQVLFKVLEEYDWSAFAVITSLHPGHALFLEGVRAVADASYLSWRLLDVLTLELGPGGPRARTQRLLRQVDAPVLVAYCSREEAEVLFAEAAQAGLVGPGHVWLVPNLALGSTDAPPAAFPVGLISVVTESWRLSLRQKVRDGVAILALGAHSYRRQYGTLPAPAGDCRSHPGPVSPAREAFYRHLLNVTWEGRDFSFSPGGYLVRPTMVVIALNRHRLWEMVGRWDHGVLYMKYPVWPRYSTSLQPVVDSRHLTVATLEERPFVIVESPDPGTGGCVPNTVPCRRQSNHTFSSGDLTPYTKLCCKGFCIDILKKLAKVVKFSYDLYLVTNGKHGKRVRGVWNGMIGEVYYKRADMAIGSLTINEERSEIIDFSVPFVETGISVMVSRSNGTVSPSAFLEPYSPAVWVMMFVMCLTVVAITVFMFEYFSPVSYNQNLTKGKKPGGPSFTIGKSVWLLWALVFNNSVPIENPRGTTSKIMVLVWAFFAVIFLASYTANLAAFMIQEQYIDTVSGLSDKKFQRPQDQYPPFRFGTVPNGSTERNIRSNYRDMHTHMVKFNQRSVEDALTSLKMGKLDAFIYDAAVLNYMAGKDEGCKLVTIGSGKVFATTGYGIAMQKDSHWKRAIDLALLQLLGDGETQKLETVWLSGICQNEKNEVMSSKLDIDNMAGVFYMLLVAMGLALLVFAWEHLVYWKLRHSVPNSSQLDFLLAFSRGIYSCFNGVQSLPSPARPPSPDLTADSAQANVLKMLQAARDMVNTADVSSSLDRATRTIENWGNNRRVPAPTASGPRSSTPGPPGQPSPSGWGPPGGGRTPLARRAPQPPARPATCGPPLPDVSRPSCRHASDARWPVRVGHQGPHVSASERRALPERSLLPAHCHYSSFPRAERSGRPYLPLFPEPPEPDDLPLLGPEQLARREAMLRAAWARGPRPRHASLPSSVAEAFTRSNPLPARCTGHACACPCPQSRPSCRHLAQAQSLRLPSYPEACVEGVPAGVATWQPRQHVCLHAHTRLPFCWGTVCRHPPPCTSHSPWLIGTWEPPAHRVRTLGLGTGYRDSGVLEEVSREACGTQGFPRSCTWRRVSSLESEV
Sequence of Glutamate receptor ionotropic, NMDA 2B (Rattus norvegicus) (Q00960 27-1482 limits assumed): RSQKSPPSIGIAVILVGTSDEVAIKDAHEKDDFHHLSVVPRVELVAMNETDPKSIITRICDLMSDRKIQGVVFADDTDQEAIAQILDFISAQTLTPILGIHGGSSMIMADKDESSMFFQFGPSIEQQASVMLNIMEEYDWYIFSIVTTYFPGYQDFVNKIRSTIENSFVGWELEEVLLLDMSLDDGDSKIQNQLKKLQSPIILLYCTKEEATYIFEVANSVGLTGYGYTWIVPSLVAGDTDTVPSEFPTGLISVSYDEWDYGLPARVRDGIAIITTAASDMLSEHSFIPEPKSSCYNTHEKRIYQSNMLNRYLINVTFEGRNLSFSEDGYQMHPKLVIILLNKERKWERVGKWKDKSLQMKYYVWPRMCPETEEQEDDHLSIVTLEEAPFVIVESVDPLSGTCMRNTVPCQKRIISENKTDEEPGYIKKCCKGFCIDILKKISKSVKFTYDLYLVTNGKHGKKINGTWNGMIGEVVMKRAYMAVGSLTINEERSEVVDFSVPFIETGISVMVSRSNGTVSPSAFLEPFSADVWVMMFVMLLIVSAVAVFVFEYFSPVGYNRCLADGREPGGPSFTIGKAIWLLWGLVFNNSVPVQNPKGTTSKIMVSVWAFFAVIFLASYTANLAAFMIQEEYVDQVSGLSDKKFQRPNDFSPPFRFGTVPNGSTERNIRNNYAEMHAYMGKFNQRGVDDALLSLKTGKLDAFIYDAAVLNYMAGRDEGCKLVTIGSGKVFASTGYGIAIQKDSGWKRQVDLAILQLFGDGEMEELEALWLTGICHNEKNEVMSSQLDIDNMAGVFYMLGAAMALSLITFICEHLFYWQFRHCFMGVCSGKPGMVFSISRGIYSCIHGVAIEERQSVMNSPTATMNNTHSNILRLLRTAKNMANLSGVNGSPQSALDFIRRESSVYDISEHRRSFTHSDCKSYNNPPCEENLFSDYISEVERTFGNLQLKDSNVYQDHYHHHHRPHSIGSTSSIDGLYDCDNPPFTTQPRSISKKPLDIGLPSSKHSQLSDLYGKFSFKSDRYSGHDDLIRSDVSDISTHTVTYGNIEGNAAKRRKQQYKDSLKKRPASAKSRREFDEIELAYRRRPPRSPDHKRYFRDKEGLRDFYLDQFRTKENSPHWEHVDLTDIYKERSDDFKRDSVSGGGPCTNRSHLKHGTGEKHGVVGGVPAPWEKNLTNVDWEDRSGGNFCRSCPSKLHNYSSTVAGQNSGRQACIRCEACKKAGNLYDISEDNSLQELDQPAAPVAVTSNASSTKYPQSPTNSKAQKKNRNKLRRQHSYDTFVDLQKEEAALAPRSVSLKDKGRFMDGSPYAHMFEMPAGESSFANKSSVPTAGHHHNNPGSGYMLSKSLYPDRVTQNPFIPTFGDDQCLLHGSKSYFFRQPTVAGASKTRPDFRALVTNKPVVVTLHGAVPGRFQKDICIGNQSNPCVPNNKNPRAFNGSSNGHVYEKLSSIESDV
Sequence of Glutamate receptor ionotropic, NMDA 2C (Q00961 whole entry, one chain of several): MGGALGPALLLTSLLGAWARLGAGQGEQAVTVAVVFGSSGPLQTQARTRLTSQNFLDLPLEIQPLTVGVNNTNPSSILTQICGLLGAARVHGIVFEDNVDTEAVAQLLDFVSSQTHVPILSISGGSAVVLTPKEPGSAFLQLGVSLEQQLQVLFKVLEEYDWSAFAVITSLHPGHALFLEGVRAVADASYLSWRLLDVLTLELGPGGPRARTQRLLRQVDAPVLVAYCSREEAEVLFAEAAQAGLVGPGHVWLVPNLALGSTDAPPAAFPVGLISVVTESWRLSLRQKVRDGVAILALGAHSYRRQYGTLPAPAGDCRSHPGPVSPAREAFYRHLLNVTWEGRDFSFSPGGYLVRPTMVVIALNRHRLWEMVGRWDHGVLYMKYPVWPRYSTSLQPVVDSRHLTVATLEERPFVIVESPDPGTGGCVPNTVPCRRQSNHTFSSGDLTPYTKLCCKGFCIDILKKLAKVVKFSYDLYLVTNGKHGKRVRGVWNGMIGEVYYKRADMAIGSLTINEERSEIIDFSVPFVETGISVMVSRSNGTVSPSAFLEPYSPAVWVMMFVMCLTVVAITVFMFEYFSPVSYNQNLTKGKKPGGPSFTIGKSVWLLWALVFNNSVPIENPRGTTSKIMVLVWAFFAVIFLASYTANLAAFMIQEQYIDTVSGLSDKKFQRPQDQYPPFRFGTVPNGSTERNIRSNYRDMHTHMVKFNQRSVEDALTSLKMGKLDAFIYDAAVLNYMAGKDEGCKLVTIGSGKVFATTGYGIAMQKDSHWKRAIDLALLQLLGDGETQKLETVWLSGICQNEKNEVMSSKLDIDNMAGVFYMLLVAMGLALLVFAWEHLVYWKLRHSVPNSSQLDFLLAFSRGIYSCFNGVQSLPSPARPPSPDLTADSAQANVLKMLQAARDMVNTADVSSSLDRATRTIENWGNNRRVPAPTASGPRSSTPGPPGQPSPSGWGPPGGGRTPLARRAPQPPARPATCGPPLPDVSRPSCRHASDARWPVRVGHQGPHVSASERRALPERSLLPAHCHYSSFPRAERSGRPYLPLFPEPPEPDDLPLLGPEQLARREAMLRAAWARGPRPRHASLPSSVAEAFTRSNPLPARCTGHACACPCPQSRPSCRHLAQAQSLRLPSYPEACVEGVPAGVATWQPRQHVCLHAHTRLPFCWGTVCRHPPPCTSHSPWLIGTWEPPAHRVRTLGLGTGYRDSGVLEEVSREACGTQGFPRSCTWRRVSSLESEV

As to `O=C(O)/C=C/C(=O)N1N=C(c2c(-c3ccccc3)c3cc(Cl)ccc3[nH]c2=O)CC1c1ccc(Br)cc1` (stereo unspecified), the inhibition in assay [1] and in assay [2] was less than 30% throughout. For the same compound, the concentration for half-maximal inhibition (IC50) in assay [3] stood at 2.1 µM; in [4] it was 1.4 µM.
Turning to `COC(=O)/C=C/C(=O)N1N=C(c2c(-c3ccc(Br)cc3)c3ccccc3[nH]c2=O)CC1c1ccc(Cl)cc1` (stereo unspecified), the inhibition in [1] and in [2] was less than 30% each time. The IC50 in [3] came to 59 µM; in [4] it was 95 µM.
On to `COC(=O)CCCN1N=C(c2c(-c3ccc(Cl)cc3)c3ccccc3[nH]c2=O)CC1c1ccc(Cl)cc1` (stereo unspecified), for which the inhibition in assay [1], in [2], in assay [5] and in assay [6] was less than 30% in each case.
With `Cc1ccc2[nH]c(=O)c(C3=NN(C(=O)CCC(=O)O)C(c4ccc(Br)cc4)C3)c(-c3ccccc3)c2c1` (stereo unspecified), in assay [7], the IC50 was 2.7 µM. Further, the Ratio IC50 in the assay filed under Homo sapiens was 41.
On to `COC(=O)c1ccc(C2CC(c3c(-c4ccccc4)c4cc(Cl)ccc4[nH]c3=O)=NN2C(=O)CCC(=O)O)cc1` (stereo unspecified), for which the inhibition in [1] and in [2] was less than 30% throughout. In addition, in assay [3], the concentration for half-maximal inhibition (IC50) was 93 µM.
In the case of `O=C(O)CCC(=O)N1N=C(c2c(-c3cccc(C(F)(F)F)c3)c3ccccc3[nH]c2=O)CC1c1ccc(Cl)cc1` (stereo unspecified), the IC50 in assay [3] amounted to 3.4 µM; in assay [4] it was 2.6 µM; in assay [9], 47 µM; in assay [10] it was 28 µM. Besides, the Ratio IC50 in the assay filed under Rattus norvegicus [8] turned out to be 18; in the assay filed under Rattus norvegicus [11], 11.
`O=C(O)CCC(=O)N1N=C(c2c(-c3ccccc3)c3cc(Cl)ccc3[nH]c2=O)CC1c1ccc(Br)cc1` (stereo unspecified): in assay [2], the inhibition was less than 30%. The IC50 is 3.6 µM in assay [3] and 3.1 µM in [4].
`O=C(O)CCC(=O)N1N=C(c2c(-c3ccccc3)c3cc(Cl)ccc3[nH]c2=O)CC1c1ccc2c(c1)OCO2` (stereo unspecified): in assay [2], the inhibition is less than 30%. Also, the IC50 in assay [3] was 23 µM; in [4], 23 µM; in assay [9], 90 µM. Further, in the assay filed under Rattus norvegicus [8], the Ratio IC50 turned out to be 4.
As to `O=C(O)CCC(=O)N1N=C(c2c(O)nc3ccc(Cl)cc3c2-c2ccccc2)CC1c1ccccc1` (stereo unspecified), the inhibition in [1] and in [2] was less than 30% in each case.
As to `O=C(O)CCCC(=O)N1N=C(c2c(-c3ccccc3)c3cc(Cl)ccc3[nH]c2=O)CC1c1ccc(Br)cc1` (stereo unspecified), the IC50 in assay [3] was 6.4 µM; in assay [4] it was 4 µM; in [9], 90 µM; in [10], 78 µM. In addition, the Ratio IC50 is 23 in the assay listed under Rattus norvegicus [8] and 20 in the assay listed under Rattus norvegicus [11].
As to `O=C(O)CCCC(=O)N1N=C(c2c(-c3ccccc3)c3cc(Cl)ccc3[nH]c2=O)CC1c1ccc([N+](=O)[O-])cc1` (stereo unspecified), the 50% inhibitory concentration (IC50) in assay [3] is 10 µM; in [4] it was 11 µM; in assay [9], 92 µM; in assay [10] it was 109 µM. The figures for the Ratio IC50 in the assay filed under Rattus norvegicus [8] and in the assay filed under Rattus norvegicus [11] were 8 and 10, respectively.
`O=C(O)CCC(=O)N1N=C(c2c(-c3ccccc3)c3cc(Cl)ccc3[nH]c2=O)CC1c1ccc(Cl)cc1` (stereo unspecified): the inhibition in [1] and in assay [2] was less than 30% throughout. The IC50 was 5.5 µM in assay [3] and 4.5 µM in assay [4].
In the case of `O=C(O)/C=C\C(=O)N1N=C(c2c(-c3ccccc3)c3cc(Cl)ccc3[nH]c2=O)CC1c1ccc(Br)cc1` (stereo unspecified), the 50% inhibitory concentration (IC50) in assay [3] is 8.9 µM; in assay [4], 5 µM; in assay [9], 37 µM; in assay [10] it was 74 µM. Also, the Ratio IC50 in the assay listed under Rattus norvegicus [8] amounted to 7; in the assay listed under Rattus norvegicus [11], 15.
For the compound `O=C(O)CCC(=O)N1N=C(c2c(-c3ccc(Br)cc3)c3ccccc3[nH]c2=O)CC1c1ccccc1` (stereo unspecified), the IC50 was found to be 10 µM in assay [3], 9.1 µM in assay [4], 113 µM in assay [9] and 64 µM in [10]. Besides, the Ratio IC50 came out at 12 in the assay filed under Rattus norvegicus [8] and 7 in the assay listed under Rattus norvegicus [11].
Consider `O=C(O)CCC(=O)N1N=C(c2c(-c3cc(Cl)cc(Cl)c3)c3ccccc3[nH]c2=O)CC1c1ccc(Cl)cc1` (stereo unspecified), for which the IC50 in [3] stood at 0.78 µM; in assay [4], 0.7 µM; in [9], 13 µM; in assay [10] it was 5.5 µM. The Ratio IC50 in the assay filed under Rattus norvegicus [8] came out at 19; in the assay listed under Rattus norvegicus [11], 8.
`NC(=O)CCC(=O)N1N=C(c2c(-c3ccc(Cl)cc3)c3ccccc3[nH]c2=O)CC1c1ccc(Cl)cc1` (stereo unspecified): the IC50 in [3] turned out to be 2 µM; in assay [4], 1.1 µM; in assay [9], 20 µM; in assay [10], 34 µM. Besides, the Ratio IC50 in the assay filed under Rattus norvegicus [8] worked out at 18; in the assay filed under Rattus norvegicus [11] it was 31.
As for `N#Cc1ccc(-c2c(C3=NN(C(=O)CCC(=O)O)C(c4ccc(Cl)cc4)C3)c(=O)[nH]c3ccccc23)cc1` (stereo unspecified), the inhibition in [1] was less than 30%. Moreover, the figures for the concentration for half-maximal inhibition (IC50) in assay [3], in assay [4] and in [10] were 12 µM, 7 µM and 156 µM, respectively. For the same compound, the Ratio IC50 in the assay listed under Rattus norvegicus [11] was found to be 22.
For the compound `COC(=O)CCC(=O)N1N=C(c2c(-c3ccccc3)c3cc(Cl)ccc3[nH]c2=O)CC1c1ccc(Br)cc1` (stereo unspecified), the inhibition in assay [1], in assay [2], in assay [5] and in [6] was less than 30% in each case.
`N#Cc1cccc(-c2c(C3=NN(C(=O)CCC(=O)O)C(c4ccc(Cl)cc4)C3)c(=O)[nH]c3ccccc23)c1` (stereo unspecified): the inhibition in [1] and in assay [2] was less than 30% throughout. Moreover, the values for the IC50 in [3] and in assay [4] were 19 µM and 13 µM, respectively.
For `CN(C)c1ccc(C2CC(c3c(-c4ccccc4)c4cc(Cl)ccc4[nH]c3=O)=NN2C(=O)CCC(=O)O)cc1` (stereo unspecified), the inhibition in assay [1] and in [2] was less than 30% each time. Further, the values for the concentration for half-maximal inhibition (IC50) in assay [3] and in assay [4] were 39 µM and 19 µM, respectively.
As to `O=C(O)CCC(=O)N1N=C(c2c(-c3ccc(F)c(F)c3)c3ccccc3[nH]c2=O)CC1c1ccc(Cl)cc1` (stereo unspecified), the IC50 in assay [3] was determined as 0.78 µM; in [4] it was 0.66 µM; in assay [9], 71 µM; in assay [10], 21 µM. Also, the Ratio IC50 in the assay listed under Rattus norvegicus [8] was 108; in the assay filed under Rattus norvegicus [11] it was 32.
With `O=C(O)CCC(=O)N1N=C(c2c(-c3cc(F)cc(F)c3)c3ccccc3[nH]c2=O)CC1c1ccc(Cl)cc1` (stereo unspecified), the IC50 in [3] was determined as 1.1 µM; in [4], 0.81 µM; in assay [9] it was 100 µM; in assay [10], 21 µM. Further, the Ratio IC50 in the assay filed under Rattus norvegicus [8] is 123; in the assay filed under Rattus norvegicus [11], 26.
`O=C(O)CCC(=O)N1N=C(c2c(-c3ccccc3)c3cc(Cl)ccc3[nH]c2=O)CC1c1ccc(C(=O)O)cc1` (stereo unspecified): the inhibition in assay [1], in assay [2], in assay [5] and in [6] was less than 30% each time.
